The values below come from ChEMBL document CHEMBL1133678, “Synthesis of new indeno[1,2-c]isoquinolines: cytotoxic non-camptothecin topoisomerase I inhibitors” (2000).

For one experiment, the system named is UACC-62. The experiment can be described thus: Antiproliferative activity was determined for 50% growth inhibition against human melanoma UACC-62 cell line. The experiment is classed as functional. The following applies: Homo sapiens, UACC-62. The gist of the method: (§1)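 Human cancer cell lines from the roughly 55-line panel. GI50 is the concentration giving 50% growth inhibition. The test range was 10^-4 to 10^-8 M. Values outside the range were set to the minimum (10^-8 M) or the maximum (10^-4 M).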
Consider `COc1cc2c(cc1OC)-c1c(c3ccccc3c(=O)n1CCCN)C2=O.Cl`, for which the GI50 (commonly the concentration at which growth is held to half of that of the control) came out at 1270 nM.
Still for that read-out and setting: the value for `COc1cc2c3c(n(C)c(=O)c2cc1OC)-c1cc2c(cc1C3=O)OCO2` was 4200 nM; that for `CC[C@@]1(O)C(=O)OCc2c1cc1n(c2=O)Cc2cc3ccccc3nc2-1` [CAMPTOTHECIN] was 10 nM.

In a further experiment the test system is SN12C. The experiment in a line: Antiproliferative activity was determined for 50% growth inhibition against human renal SN12C cell line. The format is functional. The following applies: Homo sapiens, SN12C. In a few lines: as §1
`COc1cc2c(cc1OC)-c1c(c3ccccc3c(=O)n1CCCN)C2=O.Cl` showed a GI50 of 430 nM.
As to `COc1cc2c3c(n(C)c(=O)c2cc1OC)-c1cc2c(cc1C3=O)OCO2`, the GI50 turned out to be 68000 nM.
On the same count and under the same terms, the value for `COc1cc2c3c(n(CCCN=[N+]=[N-])c(=O)c2cc1OC)-c1cc2c(cc1C3=O)OCO2` was 4530 nM; that for `CC[C@@]1(O)C(=O)OCc2c1cc1n(c2=O)Cc2cc3ccccc3nc2-1` [CAMPTOTHECIN] was 20 nM.

The test system of the next experiment is Panel (Carcinoma cell lines). The experiment can be described thus: Mean graph midpoint for growth inhibition of all human cancer cell lines. The experiment is classed as functional. Further details: unit: µM.
Conditions: not given
The gist of the method: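 Mean graph midpoint across all cell lines successfully tested in the roughly 55-line human cancer panel. Each line's GI50 is the 50% growth-inhibition concentration, tested over 10^-4 to 10^-8 M. Out-of-range values were set to 10^-8 M or 10^-4 M before averaging.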
The molecule `COc1cc2c(cc1OC)-c1c(c3ccccc3c(=O)n1CCCN)C2=O.Cl` had an MGM of 0.62.
In the case of `COc1cc2c3c(n(C)c(=O)c2cc1OC)-c1cc2c(cc1C3=O)OCO2`, the MGM was found to be 20.
In turn, `COc1cc2c3c(n(CCCN=[N+]=[N-])c(=O)c2cc1OC)-c1cc2c(cc1C3=O)OCO2` had an MGM of 11.8.
The same measure, in the same setting: the value for `COc1cc2c3c(n(CCCNCCO)c(=O)c2cc1OC)-c1cc2c(cc1C3=O)OCO2` [LMP-744] was 0.21.

The subject of the next experiment is OVCAR-3. The experiment in a line: Antiproliferative activity was determined for 50% growth inhibition against human ovarian OVCAR-3 cell line. The experiment is classed as functional.
Conditions: not given
In a few lines:
as §1
`COc1cc2c3c(n(CCCNCCO)c(=O)c2cc1OC)-c1cc2c(cc1C3=O)OCO2` [LMP-744] showed a GI50 of 1500 nM.

Staying with this experiment, now noted: Homo sapiens, OVCAR-3.
In turn, `COc1cc2c(cc1OC)-c1c(c3ccccc3c(=O)n1CCCN)C2=O.Cl` had a GI50 of 850 nM.
The same measure, in the same setting: the value for `COc1cc2c3c(n(CCCN=[N+]=[N-])c(=O)c2cc1OC)-c1cc2c(cc1C3=O)OCO2` was 76200 nM.

The test system of a further experiment is HOP-62. The experiment in a line: Antiproliferative activity was determined for 50% growth inhibition against human lung HOP-62 cell line. The format is functional. The conditions noted are these: Homo sapiens, HOP-62. The gist of the method: as §1
As to `COc1cc2c(cc1OC)-c1c(c3ccccc3c(=O)n1CCCN)C2=O.Cl`, the GI50 was found to be 190 nM.
On the same count and under the same terms, then `COc1cc2c3c(n(C)c(=O)c2cc1OC)-c1cc2c(cc1C3=O)OCO2`, with 1300 nM.
Same read-out and setting: then `COc1cc2c3c(n(CCCN=[N+]=[N-])c(=O)c2cc1OC)-c1cc2c(cc1C3=O)OCO2`, with 3580 nM; and `CC[C@@]1(O)C(=O)OCc2c1cc1n(c2=O)Cc2cc3ccccc3nc2-1` [CAMPTOTHECIN], with 10 nM.

The test system of a further experiment is DU-145. The experiment can be described thus: Antiproliferative activity was determined for 50% growth inhibition against human Prostate DU-145 cell line. The experiment is classed as functional. The conditions noted are these: Homo sapiens, DU-145. The gist of the method:
as §1
The molecule `COc1cc2c(cc1OC)-c1c(c3ccccc3c(=O)n1CCCN)C2=O.Cl` gave a 50% growth inhibitory concentration (GI50) of 890 nM.
The same measure, in the same setting: the value for `COc1cc2c3c(n(C)c(=O)c2cc1OC)-c1cc2c(cc1C3=O)OCO2` was 37000 nM; that for `COc1cc2c3c(n(CCCN=[N+]=[N-])c(=O)c2cc1OC)-c1cc2c(cc1C3=O)OCO2` was 3190 nM.
Same read-out and setting: then `COc1cc2c3c(n(CCCNCCO)c(=O)c2cc1OC)-c1cc2c(cc1C3=O)OCO2` [LMP-744], with 20 nM; and `CC[C@@]1(O)C(=O)OCc2c1cc1n(c2=O)Cc2cc3ccccc3nc2-1` [CAMPTOTHECIN], with 10 nM.

The next experiment relates to HCT-116. The experiment can be described thus: Antiproliferative activity was determined for 50% growth inhibition against human colon HCT116 cell line. The format is functional. The conditions noted are these: Homo sapiens, HCT-116. In a few lines:
as §1
In the case of `COc1cc2c(cc1OC)-c1c(c3ccccc3c(=O)n1CCCN)C2=O.Cl`, halving of growth (GI50) required 0.35 µM.
In turn, `COc1cc2c3c(n(C)c(=O)c2cc1OC)-c1cc2c(cc1C3=O)OCO2` gave a GI50 of 35 µM.
Consider `COc1cc2c3c(n(CCCN=[N+]=[N-])c(=O)c2cc1OC)-c1cc2c(cc1C3=O)OCO2`, for which the GI50 is 7.4 µM.
On the same count and under the same terms, the value for `CC[C@@]1(O)C(=O)OCc2c1cc1n(c2=O)Cc2cc3ccccc3nc2-1` [CAMPTOTHECIN] was 0.03 µM.

Another experiment deals with SF-539. The experiment in a line: Antiproliferative activity was determined for 50% growth inhibition against human CNS SF-539 cell line. The format is functional.
Conditions: not given
In a few lines:
as §1
On to `COc1cc2c3c(n(CCCNCCO)c(=O)c2cc1OC)-c1cc2c(cc1C3=O)OCO2` [LMP-744], for which the GI50 stood at 90 nM.

Still in this experiment, the particulars now being: Homo sapiens, SF-539.
`COc1cc2c(cc1OC)-c1c(c3ccccc3c(=O)n1CCCN)C2=O.Cl` yielded a GI50 of 2930 nM.
In turn, `COc1cc2c3c(n(C)c(=O)c2cc1OC)-c1cc2c(cc1C3=O)OCO2` returned a GI50 of 41000 nM.
`COc1cc2c3c(n(CCCN=[N+]=[N-])c(=O)c2cc1OC)-c1cc2c(cc1C3=O)OCO2` had a GI50 of 3000 nM.
Turning to `CC[C@@]1(O)C(=O)OCc2c1cc1n(c2=O)Cc2cc3ccccc3nc2-1` [CAMPTOTHECIN], halving of growth (GI50) required 10 nM.

A further experiment concerns MDA-MB-435. The experiment can be described thus: Antiproliferative activity was determined for 50% growth inhibition against human breast MDA-MB-435 cell line.
Conditions: not given
The format is functional. In a few lines:
as §1
With `COc1cc2c3c(n(CCCNCCO)c(=O)c2cc1OC)-c1cc2c(cc1C3=O)OCO2` [LMP-744], halving of growth (GI50) required 680 nM.

Still in this experiment, the particulars now being: Homo sapiens, MDA-MB-435.
Turning to `COc1cc2c(cc1OC)-c1c(c3ccccc3c(=O)n1CCCN)C2=O.Cl`, the GI50 stood at 1050 nM.
Still for that read-out and setting: then `COc1cc2c3c(n(C)c(=O)c2cc1OC)-c1cc2c(cc1C3=O)OCO2`, with 96000 nM.
Still for that read-out and setting: then `COc1cc2c3c(n(CCCN=[N+]=[N-])c(=O)c2cc1OC)-c1cc2c(cc1C3=O)OCO2`, with > 100000 nM; and `CC[C@@]1(O)C(=O)OCc2c1cc1n(c2=O)Cc2cc3ccccc3nc2-1` [CAMPTOTHECIN], with 40 nM.
